The values that follow come from article PMC6875695 (Journal of controlled release : official journal of the …, 2019).

One test deals with HIV-1ADA. In words: EC50 assay in MDM, HIV-1 RT activity. In kind it is cell-based. To be noted: Human immunodeficiency virus 1, 240 h. Put shortly: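 Human monocytes differentiated to macrophages with MCSF (1000 U/mL) for 7 days, then seeded at 0.15 × 10^6 cells/well and kept at 37 °C, 5% CO2. Cells were pretreated 2 h with test compound (0.1–1000 nM) and challenged with HIV-1ADA at MOI 0.1 for 4 h. After a PBS wash they were re-fed drug-containing medium at the same concentrations. Supernatant RT activity was read 10 days post-challenge.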

The subject of a further test is HIV-1NL4–3-eGFP. In words: EC50 assay in CEM-CD4+ T-cells, HIV-1 RT activity. The note with it: Human immunodeficiency virus 1, T-cell, 240 h. It counts as cell-based.
The test system of a further test is HIV-1. To be noted: no reference given; cited from earlier work.

As usually defined, the EC50 is the concentration that produces a half-maximal response. Higher therefore signals a less potent agent. On to `Cc1cc(/C=C/C#N)cc(C)c1Nc1ccnc(Nc2ccc(C#N)cc2)n1` [RPV, rilpivirine], for which the values for the EC50 with HIV-1ADA and in the test on HIV-1NL4–3-eGFP were 1.9 nM and 0.8 nM, respectively. Further, the “protein-adjusted 90% inhibitory concentration (PA-IC90)” value with HIV-1 is 0.012 µg/mL.
